MT stabilizer – stabilizes microtubules in HeLa cells | % tubulin-high responders, % at 10 µM | HeLa tubulin immunostaining HCS, 24 h; share of cells brighter than vehicle mean+2SD | hit rate 0.83% among 200,000 | AID 2205;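 active means plate Z-score above 3 for both tubulin-high and condensed-nucleus cell shares, with cell loss under 80%, at 10 µM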;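 further: anti alpha tubulin signal scored within the nucleus-defined area of each cell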
CHOP inhibitor – inhibitors of CHOP induction in ER stress response | CHO-K1 CHOP-promoter luciferase, tunicamycin-induced, 15-18 h | inhibition, % at 10 µM | hit rate 3.8% among 220,000;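 active means compounds that reduced the stress-induced luciferase reporter signal by more than about 70% of percent inhibition, limit read from the data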
Dynein transport – dynein cargo transport inhibition; 3617.4 mouse cells, GR-EGFP nuclear translocation imaging; test concentration mostly 20 µM; stimulated with dexamethasone, 1 µM; active compounds read low; z-score, hits read low; hit rate 0.47% among 220,000; AID 1381;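 active means plate z-score of nuclear minus cytoplasmic receptor signal below a set negative limit, without overly bright fluorescence or cell loss, cut at about -3.5 in these data, passing the limit was not always enough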;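 further: z-score of nuclear minus cytoplasmic ring GR-EGFP intensity difference per well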
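Buffer or medium: tet-free, stripped-serum medium; Also added: dexamethasone, 1.0 µM final; Technique: high-content fluorescence imaging after fixation; Times: 48 h induction, 1 h compound, 30 min dex at 37 °C; Read-out: per-cell GR-EGFP intensity, nucleus versus surrounding cytoplasmic ring, well-averaged.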
b-catenin transl – alters nuclear translocation of beta-catenin in HeLa cells; immunofluorescence imaging; nuclear translocation activity, % at 5 µM; hit rate 0.3% among 190,000;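 active means nuclear translocation activity above 50% at 5 µM, with a well cell count of 50 or more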;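 further: per-cell ratio of nuclear to cytoplasmic median beta-catenin stain intensity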
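System: HeLa cells, endogenous beta-catenin; compound dosing: 5 µM primary single dose, 0.1% DMSO, 0.02–20 µM confirmation series; incubation: 24 h compound exposure at 37°C, 5% CO2; signal: beta-catenin immunofluorescence imaging with DAPI; evaluation: % activation, nuclear-to-cytoplasmic median beta-catenin signal ratio per cell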
Autophagy HCS – alters autophagy in cells; MEF GFP-LC3 puncta imaging; test concentration mostly 10 µM; calls only at 10 µM (by protocol); hit rate 0.98% among 190,000;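 active means percentage of spot-positive cells more than 3 SD above its plate mean, without a fluorescence outlier flag or 80% toxicity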
Lmaj promast – Leishmania major promastigote growth inhibition; Leishmania major promastigotes, resazurin fluorescence viability; inhibition, % at 10 µM; hit rate 9% among 200,000; AID 1063; in the data active means inhibition above about 50%;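 further: promastigotes grown with compound for 44 hours at 28 °C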
CHOP inh conf – confirmation of CHOP induction inhibitors. CHO-CHOP promoter luciferase reporter, tunicamycin-induced, luminescence. AID 504437. shares compounds with CHOP inhibitor. hit rate 45% among 2,100. inhibition, % at 10 µM;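 active means mean of three repeat readings of reporter signal inhibition above a set limit, cut at about 70% in these data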
Hits are given with their value; n = inactive; x = not tested or not shown; + = active, no number. Shown are actives, neighbours in structure and some others; about 12% of the full set was active somewhere.

SMILES	MT stabilizer	CHOP inhibitor	Dynein transport	b-catenin transl	Autophagy HCS	Lmaj promast	CHOP inh conf
O=C(Nc1ccc(-c2nc3ccccc3[nH]2)cc1)c1c(F)c(F)c(F)c(F)c1F	n	n	n	n	n	n	x
Cc1cc(C)nc(NS(=O)(=O)c2ccc(NC(=O)c3cc(-c4ccccc4)nc4ccccc34)cc2)n1	n	102	n	x	n	67	n
CCN(CC)CCCN1C(=O)C(O)=C(C(=O)c2cccs2)C1c1ccccn1 (stereo unspecified)	n	x	n	x	n	n	x
NC(=O)c1cc(-c2ccccc2)nc(N2CCCCCC2)n1	n	103	n	n	n	n	108
COc1ccc(S(=O)(=O)N2CCOCC2)cc1NC(=O)CSc1cccc[n+]1[O-]	x	n	n	n	x	x	x
Cc1ccc(NC(=O)Nc2cc(Cl)ccc2C2COC(=O)C2=N)cc1 (stereo unspecified)	n	101	n	n	n	n	n
O=[N+]([O-])c1ccc(O)c(/C=N/Nc2ccccc2Cl)c1	n	96	n	n	n	n	125
CCOc1ccc(S(N)(=O)=O)cc1-c1nc2c(C(C)(C)C)nn(C)c2c(=O)[nH]1	x	n	n	n	x	x	x
CN(C)c1nc(Oc2ccc(N)cc2)nc(N(C)C)n1	n	n	n	n	n	n	x
O=C(COC(=O)c1ccc2[nH]c3c(c2c1)CCCC3)Nc1ccccc1Cl	n	n	n	n	n	n	x
COC(=O)c1ccc2c(=O)n(CCCCCC(=O)N3CCN(c4ccccc4)CC3)c(=O)[nH]c2c1	n	105	n	x	n	n	113
CCOC(=O)c1[nH]c2ccc(Cl)cc2c1-c1ccccc1	n	97	n	n	n	n	120
C/C(N)=C(/C#N)C(=O)COC(=O)C1CCC(C(C)(C)C)CC1 (stereo unspecified)	n	97	n	n	n	n	87
CCc1c(C)sc(NC(=O)c2ccco2)c1C(=O)N1CCOCC1	n	n	n	x	n	n	x
O=C1ON=C(c2ccccc2)/C1=C/c1ccco1	n	104.1	n	n	n	n	n
CCc1noc(C)c1C(=O)Nc1nnc(C2CCCCC2)s1	n	n	n	n	n	n	x
C[C@H](NC(=O)OC(C)(C)C)C(=O)N/N=C/c1ccc2nccnc2c1	x	n	n	n	x	x	x
CCOc1ccc(-c2n[nH]c(C)c2Oc2ccc(OC)cc2)c(O)c1	n	108	n	n	n	n	88
N#Cc1ccsc1NC(=O)CN1CCOCC1	x	n	n	n	x	x	x
CCOC(=O)c1c(-c2ccccc2)csc1NC(=O)c1ccc(S(=O)(=O)N2CC(C)OC(C)C2)cc1 (stereo unspecified)	n	n	n	n	n	n	x
O=C(c1ccc(Cl)cc1)N1CCC(O)(CSc2ccc(Cl)cc2Cl)CC1	n	109	x	n	n	n	87
O=C(CC12CC3CC(CC(C3)C1)C2)NCC(c1ccc(F)cc1)N1CCOCC1 (stereo unspecified)	n	n	n	n	n	n	x
COC(=O)CN1C(=S)N(Cc2ccccc2)C(=O)C1CC(=O)Nc1ccc(Br)cc1 (stereo unspecified)	n	102	n	n	n	88	98
CCOC(=O)C1=C(O)/C(=C\c2ccc(CNC(=O)C(=O)Nc3ccc(C)c(C)c3)o2)N=C1C	n	109	n	x	n	n	n
CC1CCCC(C)N1C(=O)COc1ccc(C(=O)N/N=C/c2ccc(C(=O)O)cc2)cc1 (stereo unspecified)	n	n	n	n	n	n	x
SMILES	MT stabilizer	CHOP inhibitor	Dynein transport	b-catenin transl	Autophagy HCS	Lmaj promast	CHOP inh conf
CCOC(=O)c1c(N2C(=O)C=CC2=O)sc(C)c1C	n	109	n	n	n	n	n
COC(=O)/C(=C(/F)Sc1cc(C)c(O)c(C)c1)C(F)(F)F	n	98	n	n	n	n	118
O=C(O)c1ccn2c(C(=O)c3ccccc3)c(-c3ccccc3)cc2c1	x	n	n	n	x	x	x
Cc1ccc(-n2ncc3c2ncn2c(C)nnc32)cc1C	n	n	n	n	n	n	x
Cc1ccc(C(=O)ONc2ccc(N=NC(=O)c3ccccc3O)cc2)cc1	n	103.2	n	x	n	n	n
COc1ccc(N2CCN(C(=S)Nc3cc(C)ccc3C)CC2)cc1	n	n	n	x	n	n	x
COC(=O)C1SCC2C(=O)N(Cc3ccccc3)CC(=O)N21 (stereo unspecified)	n	n	n	n	n	n	x
CCOC(=O)CCCCC(=O)c1[nH]c(=O)[nH]c1CSc1nnc2c3cc(Br)ccc3n(C)c2n1	n	102.6	n	n	n	n	n
Cc1ccc(NC(=O)c2cc(NC(=O)c3ccco3)ccc2N2CCCCC2)cc1	n	100	n	n	n	n	88
Cc1onc(-c2c(F)cccc2Cl)c1C(=O)OCC(=O)c1c[nH]c2ccccc12	x	n	n	n	x	x	x
NC(=S)N/N=C1\CC(c2ccc3c(c2)OCCO3)Oc2ccc(F)cc21 (stereo unspecified)	x	n	n	n	x	x	x
C=C(C)C(=O)OC1(C(F)(F)F)Oc2cc(C)ccc2NC1=O (stereo unspecified)	n	109	n	n	n	n	116
O=C(O)COc1ccccc1/C=N/NC(=O)c1cc2ccccc2cc1O	x	n	n	n	x	x	x
CC(C)(C)C(=O)NC1(C(F)(F)F)C(=O)Nc2c1c(=O)[nH]c(=O)n2Cc1ccco1 (stereo unspecified)	n	n	n	n	n	n	x
c1ccc(-c2csc3ncn4nnnc4c23)cc1	n	n	n	n	n	n	x
Oc1cccc(-c2nc3c4c(ncn3n2)-c2ccccc2CC42CCCC2)c1	n	100	n	n	n	n	83
Clc1ccc2[nH]c(-c3ccccc3)cc2c1	n	104	n	n	n	n	70
COC(=O)CCSc1cc([N+](=O)[O-])cc2c1c(C1OCCO1)nn2-c1ccccc1	n	n	n	n	n	n	x
COc1ccc(N2CCN(Cc3cc(=O)oc4cc(C)c(Cl)cc34)CC2)cc1	n	96.1	n	n	n	n	n
C=CCN=Cc1c(C)[nH]n(-c2ccccc2)c1=O	n	n	n	n	n	n	x
O=C(Nc1nc2ccccc2s1)C1CC(=O)N(c2ccc(Cl)cc2)C1 (stereo unspecified)	n	105	n	x	n	n	n
COc1cc(-c2nc3ccc4ccccc4c3c3c2CCC3)cc(OC)c1O	n	102	n	n	n	99	106
O=C(NCc1ccco1)c1cc(C(=O)C2CC2)c[nH]1	n	n	n	x	n	n	x
CSC1=NCCN1C(=O)c1cccs1	n	n	n	n	n	n	x
O=C(Nc1ccc(-c2nc3ccccc3o2)cc1)c1ccc(N2CCOCC2)c([N+](=O)[O-])c1	n	101	n	n	n	n	114

High-throughput results as filed in PubChem.
